The values that follow come from ChEMBL document CHEMBL1212920, “Discovery of 6-(aminomethyl)-5-(2,4-dichlorophenyl)-7-methylimidazo[1,2-a]pyrimidine-2-carboxamides as potent, selective dipeptidyl peptidase-4 (DPP4) inhibitors” (J Med Chem, 2010).

One series deals with hERG (KCNH2) (Homo sapiens, UniProt Q12809). As to the kind of experiment: Inhibition of human ERG at 10 uM.
A short description of series [1]: Membrane permeability by PAMPA assay. Conditions: read-out: permeability. The format is ADME. A general note: In PAMPA a lipid-coated filter parts donor from acceptor wells.
A further series deals with Canis familiaris. Put plainly: Volume of distribution at steady state in dog at 5 umol/kg, intra arterial and 2 umol/kg, po. The format is ADME, organism-based, Canis lupus familiaris. Conditions: in vivo.
Series [2] deals with Mus musculus. As to the kind of experiment: Antidiabetic activity in ob/ob mouse assessed as reduction in blood glucose level at 3 umol/kg, po administered 1 hr prior to glucose challenge by oral glucose tolerance test. In kind it is functional. Also on record: scale not given: the % may be the effect or the level left. In outline: (§1)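 Male ob/ob mice, 13-14 weeks old, fed a 10% fat diet, fasted overnight. Given vehicle (water) or inhibitor orally at -60 min, then oral glucose 2 g/kg at 0 min. Tail bleeds into EDTA tubes at -60, 0, 15, 30, 60, 90 and 120 min. Plasma glucose read by glucometer, insulin by mouse ELISA. Mean of 12-24 mice/group; one-way ANOVA with Dunnett's test.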

The nature of series [3]: Oral bioavailability in rat at 2 umol/kg, po. The format is ADME, organism-based. Conditions: in vivo. In outline: (§2)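 Rat pharmacokinetics after a 5 μmol/kg intraarterial dose and a 2 μmol/kg oral dose, with water as vehicle. Urine collected over 24 h and the fraction of dose excreted as unchanged parent measured. Terminal half-life estimated after intraarterial dosing.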

The subject of the next series is Rattus norvegicus. As to the kind of experiment: Volume of distribution at steady state in rat at 5 umol/kg, intra arterial and 2 umol/kg, po. In kind it is ADME, organism-based. Particulars: in vivo. In outline: as §2
Series [4] in a line: Cmax in rat at 5 umol/kg, intra arterial and 2 umol/kg, po after 0.6 hrs. Also noted: dose 5 umol/kg, route oral. Conditions: in vivo. The format is ADME, organism-based. In a few lines: as §2
Series [5] can be described thus: AUC (0 to infinity) in rat at 5 umol/kg, intra arterial and 2 umol/kg, po. In kind it is ADME, organism-based. Also noted: dose 5 umol/kg, route oral, time infinity. Conditions: plasma. In outline:
as §2

Series [6] can be described thus: Drug excretion in dog urine at 5 umol/kg, intra arterial and 2 umol/kg, po. Conditions: read-out: Activity. The format is ADME, organism-based, Canis lupus familiaris.
The nature of series [7]: Half life in rat at 5 umol/kg, intra arterial and 2 umol/kg, po. The format is ADME, organism-based. Particulars: in vivo. In a few lines:
as §2

A short description of series [8]: Half life in dog at 5 umol/kg, intra arterial and 2 umol/kg, po. In kind it is ADME, organism-based, Canis lupus familiaris. Particulars: in vivo.
Series [9] is described as follows: Clearance in iv dosed rat. In kind it is ADME, organism-based. Particulars: in vivo. In outline:
as §2

A short description of series [10]: Oral bioavailability in dog at 2 umol/kg, po. The format is ADME, organism-based, Canis lupus familiaris. Conditions: in vivo.
Series [11] can be described thus: Clearance in iv dosed dog. The format is ADME, organism-based, Canis lupus familiaris. Conditions: in vivo.
Series [12] has as its system Mus musculus. Put plainly: Antidiabetic activity in ob/ob mouse assessed as reduction in blood glucose level at 1 umol/kg, po administered 1 hr prior to glucose challenge by oral glucose tolerance test. In kind it is functional. Also noted: scale not given: the % may be the effect or the level left. In outline: as §1
Series [13] is described as follows: Drug excretion in rat urine at 5 umol/kg, intra arterial and 2 umol/kg, po. In kind it is ADME, organism-based. Particulars: read-out: Activity. In a few lines:
as §2

The next series addresses Dipeptidyl peptidase 8 (Homo sapiens, UniProt Q6V1X1). Put plainly: Inhibition of human DPP8.
The next series addresses Dipeptidyl peptidase 9 (Homo sapiens, UniProt Q86TI2). Put plainly: Inhibition of human DPP9.
Series [14] can be described thus: Cmax in ob/ob mouse at 3 mg/kg, po after 1 hr. In kind it is ADME, organism-based. Particulars: in vivo. Also on record: dose 3 mg/kg, route oral.
Series [15] can be described thus: Permeability across human Caco-2 cells. In kind it is ADME, cell-based. Particulars: read-out: permeability.
Series [16] concerns Mus musculus. Put plainly: In vivo inhibition of DPP4 activity in ob/ob mouse plasma at 1 umol/kg, po. The format is functional.
Series [17] relates to Mus musculus. As to the kind of experiment: Antidiabetic activity in ob/ob mouse assessed as increase in insulin level at 3 umol/kg, po administered 1 hr prior to glucose challenge by oral glucose tolerance test. The format is functional. In a few lines:
as §1

Series [18] relates to Mus musculus. Put plainly: Antidiabetic activity in ob/ob mouse assessed as increase in insulin level at 1 umol/kg, po administered 1 hr prior to glucose challenge by oral glucose tolerance test. The format is functional. In outline: as §1
Series [19] relates to Mus musculus. As to the kind of experiment: In vivo inhibition of DPP4 activity in ob/ob mouse plasma at 3 umol/kg, po. The format is functional.

Bounds are passed on as bounds.

A word on the inhibition: it is the share of the control response that was lost under treatment. The bioavailability is dose-corrected exposure relative to a reference, in per cent. For orientation: Cmax means the peak of the concentration-time curve. In general, AUC(0-inf) refers to total exposure, with the tail of the curve extrapolated. Usually half-life stands for how long it takes for the measured level to halve. Usually clearance stands for the volume of plasma or blood freed of the substance per unit of time. As a reminder, the Ki is a measure of affinity in units of concentration, obtained from inhibition or displacement. The term inhibition in vivo denotes how much of the control response was suppressed.

Sequence of hERG (KCNH2) (Q12809 whole entry): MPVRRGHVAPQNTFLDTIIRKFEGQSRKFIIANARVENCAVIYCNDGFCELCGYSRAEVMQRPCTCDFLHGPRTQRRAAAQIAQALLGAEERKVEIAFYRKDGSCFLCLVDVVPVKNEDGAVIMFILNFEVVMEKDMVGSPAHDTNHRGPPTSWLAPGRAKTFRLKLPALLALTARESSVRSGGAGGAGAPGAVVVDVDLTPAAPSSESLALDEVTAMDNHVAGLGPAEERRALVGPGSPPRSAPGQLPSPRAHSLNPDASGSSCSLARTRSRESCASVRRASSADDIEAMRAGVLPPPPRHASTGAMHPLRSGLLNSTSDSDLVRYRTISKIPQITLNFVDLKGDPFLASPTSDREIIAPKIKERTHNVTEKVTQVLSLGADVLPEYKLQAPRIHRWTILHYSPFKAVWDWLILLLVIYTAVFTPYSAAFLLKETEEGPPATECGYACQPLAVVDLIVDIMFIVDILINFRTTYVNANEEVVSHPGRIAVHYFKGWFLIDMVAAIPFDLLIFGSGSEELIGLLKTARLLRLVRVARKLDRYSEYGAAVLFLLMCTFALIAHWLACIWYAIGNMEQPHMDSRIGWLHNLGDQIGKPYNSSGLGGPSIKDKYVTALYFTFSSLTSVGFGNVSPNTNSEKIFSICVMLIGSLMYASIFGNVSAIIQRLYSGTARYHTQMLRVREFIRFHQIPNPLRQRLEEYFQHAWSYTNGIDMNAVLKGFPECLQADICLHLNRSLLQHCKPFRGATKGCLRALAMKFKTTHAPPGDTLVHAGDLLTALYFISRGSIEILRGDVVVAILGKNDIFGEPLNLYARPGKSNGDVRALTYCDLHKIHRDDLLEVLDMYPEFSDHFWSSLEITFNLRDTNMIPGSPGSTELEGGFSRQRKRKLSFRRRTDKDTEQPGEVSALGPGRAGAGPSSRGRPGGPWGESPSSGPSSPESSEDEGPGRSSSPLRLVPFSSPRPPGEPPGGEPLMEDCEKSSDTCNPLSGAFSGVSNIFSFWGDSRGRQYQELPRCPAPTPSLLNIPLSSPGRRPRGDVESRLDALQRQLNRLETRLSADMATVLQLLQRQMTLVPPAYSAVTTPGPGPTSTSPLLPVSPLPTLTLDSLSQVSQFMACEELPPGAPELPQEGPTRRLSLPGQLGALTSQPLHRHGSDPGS
Sequence of Dipeptidyl peptidase 9 (Q86TI2 whole entry): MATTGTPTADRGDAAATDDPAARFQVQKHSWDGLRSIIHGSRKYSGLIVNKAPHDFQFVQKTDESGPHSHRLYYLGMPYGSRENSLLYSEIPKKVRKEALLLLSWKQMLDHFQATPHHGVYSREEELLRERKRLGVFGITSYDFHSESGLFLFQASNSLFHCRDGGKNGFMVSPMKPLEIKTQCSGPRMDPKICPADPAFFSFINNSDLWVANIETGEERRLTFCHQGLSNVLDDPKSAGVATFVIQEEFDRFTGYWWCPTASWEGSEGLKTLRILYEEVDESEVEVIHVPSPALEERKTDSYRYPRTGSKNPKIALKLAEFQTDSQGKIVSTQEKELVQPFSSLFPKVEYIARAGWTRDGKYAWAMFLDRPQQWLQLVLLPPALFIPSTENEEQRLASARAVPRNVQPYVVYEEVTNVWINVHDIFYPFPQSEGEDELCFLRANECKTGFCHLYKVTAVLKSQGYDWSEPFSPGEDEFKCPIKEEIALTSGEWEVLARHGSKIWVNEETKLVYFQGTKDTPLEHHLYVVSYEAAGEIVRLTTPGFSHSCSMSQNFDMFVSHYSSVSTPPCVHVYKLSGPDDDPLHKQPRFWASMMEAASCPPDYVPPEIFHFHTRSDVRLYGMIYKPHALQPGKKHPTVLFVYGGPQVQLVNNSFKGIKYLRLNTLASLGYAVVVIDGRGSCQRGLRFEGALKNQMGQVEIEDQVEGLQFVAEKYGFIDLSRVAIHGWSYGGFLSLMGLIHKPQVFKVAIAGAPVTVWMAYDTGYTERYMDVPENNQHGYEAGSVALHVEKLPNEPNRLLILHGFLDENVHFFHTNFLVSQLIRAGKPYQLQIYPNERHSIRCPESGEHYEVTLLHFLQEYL
Sequence of Dipeptidyl peptidase 8 (Q6V1X1 whole entry): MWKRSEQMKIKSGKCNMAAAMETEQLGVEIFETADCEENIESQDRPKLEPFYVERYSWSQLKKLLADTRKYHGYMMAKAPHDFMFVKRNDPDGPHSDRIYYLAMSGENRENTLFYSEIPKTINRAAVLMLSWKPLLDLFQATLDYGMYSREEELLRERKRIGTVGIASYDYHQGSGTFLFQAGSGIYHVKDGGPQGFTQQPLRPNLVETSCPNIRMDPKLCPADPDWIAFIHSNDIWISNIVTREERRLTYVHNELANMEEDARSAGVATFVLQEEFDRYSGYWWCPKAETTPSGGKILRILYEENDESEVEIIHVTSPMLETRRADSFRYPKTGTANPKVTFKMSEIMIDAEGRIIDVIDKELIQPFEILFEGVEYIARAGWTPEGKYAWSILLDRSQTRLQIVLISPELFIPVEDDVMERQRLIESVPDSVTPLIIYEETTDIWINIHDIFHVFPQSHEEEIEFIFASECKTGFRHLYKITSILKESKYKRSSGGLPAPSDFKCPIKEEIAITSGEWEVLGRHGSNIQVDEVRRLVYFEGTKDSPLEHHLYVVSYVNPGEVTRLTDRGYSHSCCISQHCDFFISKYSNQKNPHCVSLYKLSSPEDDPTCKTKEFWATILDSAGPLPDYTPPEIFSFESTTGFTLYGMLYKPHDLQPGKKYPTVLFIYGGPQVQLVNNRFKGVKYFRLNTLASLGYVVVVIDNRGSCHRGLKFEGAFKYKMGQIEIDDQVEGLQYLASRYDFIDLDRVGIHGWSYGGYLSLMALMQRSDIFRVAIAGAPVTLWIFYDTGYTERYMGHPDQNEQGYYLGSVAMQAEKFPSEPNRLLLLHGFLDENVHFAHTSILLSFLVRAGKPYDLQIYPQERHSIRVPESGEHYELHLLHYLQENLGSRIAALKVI

In turn, `Cc1nc2nc(-c3ccccc3)cn2c(-c2ccc(Cl)cc2Cl)c1CN` registered an inhibition at 10 µM at hERG (KCNH2) of 74%.
Compound `CCOC(=O)c1cn2c(-c3ccc(Cl)cc3Cl)c(CN)c(C)nc2n1` registered an inhibition at 10 µM on hERG (KCNH2) of 23%.
As for `Cc1nc2nc(C(=O)N3CCCC3)cn2c(-c2ccc(Cl)cc2Cl)c1CN`, the Papp in series [1] came to 51.8 ×10⁻⁶ cm/s.
`Cc1nc2nc(C(=O)N3CCOCC3)cn2c(-c2ccc(Cl)cc2Cl)c1CN`: the Vdss with Canis familiaris worked out at 1.5 L/kg; in the series on Rattus norvegicus it was 1.3 L/kg. Moreover, the Activity came to 63% in the series on Mus musculus [2] and 66% in the series with Mus musculus [12]. Besides, the Papp in series [1] was found to be 46.4 ×10⁻⁶ cm/s. In addition, the bioavailability is 54% in series [3] and 76% in series [10]. Besides, the peak level in [4] (Cmax) was 324 nM. The compound further yielded an AUC(0-inf) in series [5] of 0.714 µM·h. Besides, the values for the dose excreted in series [6] and in series [13] were 41% and 56%, respectively. In addition, the half-life was 1.6 h in series [7] and 4.6 h in series [8]. Further, the clearance is 25.4 mL/min/kg in series [9] and 7.9 mL/min/kg in series [11].
As for `Cc1nc2nc(C(=O)NC3CCN(C(C)C)CC3)cn2c(-c2ccc(Cl)cc2Cl)c1CN`, the inhibition constant (Ki) at Dipeptidyl peptidase 8 and on Dipeptidyl peptidase 9 was above 10 µM in each case.
Turning to `Cc1nc2nc(C(=O)NCCN3CCCCC3)cn2c(-c2ccc(Cl)cc2Cl)c1CN`, the inhibitory constant (Ki) on Dipeptidyl peptidase 9 is above 30 µM.
In series [14], `Cc1nc2nc(C(=O)N3CC[C@H](NS(C)(=O)=O)C3)cn2c(-c2ccc(Cl)cc2Cl)c1CN` gave a Cmax of 45 nM. In series [15], the Papp was below 1.5 ×10⁻⁶ cm/s.
In the case of `CCn1nccc1NC(=O)c1cn2c(-c3ccc(Cl)cc3Cl)c(CN)c(C)nc2n1`, the Activity in the series with Mus musculus [2] was 58%; in the series on Mus musculus [17], 129%; with Mus musculus [18], 93%; in the series with Mus musculus [12], 40%. The same compound had an inhibition in vivo at 1 µmol/kg with Mus musculus [16] of 62%. In addition, the Papp in series [1] was determined as 66.9 ×10⁻⁶ cm/s. In series [3], this compound came in with a bioavailability of 64%. The compound further returned a Vdss in the series with Rattus norvegicus of 3.9 L/kg. In series [7], this compound gave a half-life of 2.1 h. In the series on Mus musculus [19], this compound registered an inhibition in vivo at 3 µmol/kg of 52.8%. Besides, the clearance in series [9] worked out at 43.2 mL/min/kg. For the same compound, at 10 µM the inhibition against hERG (KCNH2) was 31%. Further, the dose excreted in series [13] was 4.4%.
